Assay outcomes from PubChem.
MrgX1 antagonist = antagonists of human MrgX1 receptor, primary screen, HEK293 cells, Fluo-4 calcium flux | Mas-related G-protein coupled receptor member X1 (Homo sapiens), Q96LB2 | BAM8-22 antagonism; hits give low values | B-score at 10 µM | 1.3% of 310,000 active | AID 588676, 2011;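 active means calcium-response B-score plate-corrected more than 3 library SD below zero, starting fluorescence within 5 deviations, no agonist response on first addition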;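 further: peak minus trough fluorescence over baseline after final BAM8-22 challenge near maximal dose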
Target sequence (Q96LB2 whole entry, looked up): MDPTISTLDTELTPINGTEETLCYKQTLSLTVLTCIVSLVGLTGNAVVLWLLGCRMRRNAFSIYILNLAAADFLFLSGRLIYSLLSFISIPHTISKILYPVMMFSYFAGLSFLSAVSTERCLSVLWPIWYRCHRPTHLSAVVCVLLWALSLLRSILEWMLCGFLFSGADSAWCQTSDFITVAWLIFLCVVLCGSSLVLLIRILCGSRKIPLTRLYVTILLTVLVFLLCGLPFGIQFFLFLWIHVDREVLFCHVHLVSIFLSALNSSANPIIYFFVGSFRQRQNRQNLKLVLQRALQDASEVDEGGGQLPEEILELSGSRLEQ
MrgX1 allo act = positive allosteric modulators of MrgX1, primary screen, HEK293 cells, Fluo-4 calcium flux | FDSS; hits give high values | 0.63% of 310,000 active | Mas-related G-protein coupled receptor member X1 (Homo sapiens), Q96LB2 | AID 588675, 2011 | B-score at 10 µM;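 active means plate-corrected calcium response at least 3 library SD above typical, normal starting fluorescence, not activating the receptor alone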;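 further: compound read alongside a low EC10 to EC30 dose of BAM8-22 agonist; peak minus trough fluorescence over baseline measured at the second addition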
RGS4 act = RGS4 potentiators or activators, primary screen, cell-based, HEK293 M3R inducible RGS4, calcium flux; carbachol calcium flux Fluo4; hits give low values; B-score at 10 µM; 0.92% of 310,000 active; AID 463111, 2010;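 active means B-score of the integrated calcium signal more than 4 SD below the library mean, with starting fluorescence not abnormally high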;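 further: negative B-score means reduced calcium response which marks RGS4 activation or potentiation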
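System – HEK293 FlpIn-TREx cells, stable M3R, doxycycline-inducible RGS4 · Reagent – ECmax carbachol challenge · Times – compound preincubation 20 min at room temperature before agonist · Technique – Fluo4 fluorescence kinetic imaging of calcium · Measure – B score of integrated Fluo4 ratio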
MrgX1 ag = agonists of human MrgX1 receptor, primary screen, HEK293 cells, Fluo-4 calcium flux | B-score at 10 µM | AID 588627, 2011 | Fluo-4 calcium fluorescence, agonist mode; hits give high values | 0.44% of 310,000 active;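 active means calcium response B-score plate-corrected fluorescence ratio at least 3 library SD, with starting fluorescence B-score inside 5 SD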
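times = overnight plating, then 30 min 37 °C plus 30 min room-temperature dye loading | assay system = stable human MrgX1 HEK293 cell line | input = fifteen thousand cells per well | signal = kinetic calcium dye fluorescence, Fluo-4 NW | dosing = compound delivered in addition one of three | read-out = B-scored fluorescence response ratio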
RGS4 block = RGS4 inhibitors, primary screen, cell-based, HEK293 M3R inducible RGS4, calcium flux; 0.45% of 310,000 active; B-score at 10 µM; AID 463165, 2010; Fluo-4 calcium flux; hits give high values; triggered by carbachol at its EC20;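 active means B-score, a plate-corrected calcium signal, over three deviations above library mean, with baseline fluorescence within five deviations of library mean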;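 further: RGS4 expression induced by doxycycline in cells with stable M3 receptor; B-score is computed from the integrated fluorescence ratio over baseline after carbachol; higher B-score means a larger calcium signal and so more RGS4 inhibition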
MrgX1 ant reconf = MrgX1 receptor antagonists, duplicate retest, confirmation, HEK293 cells, Fluo-4 calcium flux. shares compounds with MrgX1 antagonist. BAM8-22 calcium flux; hits give low values. remaining BAM8-22 calcium response % of control (hits give low values), % at 10 µM. 19% of 2,300 active. AID 602420, 2012;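 active means remaining agonist calcium response no higher than 100% minus 3 SD of agonist-only control wells, with starting fluorescence near control levels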;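 further: agonist BAM8-22 given at a near maximal EC90 to ECmax level; peak minus minimum fluorescence divided by baseline after agonist addition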
HEK293 Ca flux = nonspecific calcium signal in parental HEK293, confirmation, counter-screen for MrgX1 antagonist project, parental HEK293 cells, Fluo-4 calcium flux; shares compounds with MrgX1 antagonist; Fluo-4 calcium fluorescence, FDSS; AID 624111, 2012; 2% of 4,000 active; fluorescence ratio F(max-min)/F0 at 10 µM;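 active means duplicate-averaged calcium fluorescence ratio at least three times the standard deviation of buffer wells, a nonspecific response in parental cells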
HEK293 Ca counter = calcium response in parental HEK293 cells, primary screen, counter-screen for MrgX1 allosteric activator project, cell-based, Fluo-4 calcium flux, duplicate | AID 624114, 2012 | fluorescence ratio F(max-min)/F0 at 10 µM | 0.4% of 4,000 active | shares compounds with MrgX1 antagonist | Fluo-4 fluorescence ratio; hits give high values;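 active means calcium fluorescence ratio, averaged over duplicates, at least 3 SD of the buffer-well ratio, meaning a nonspecific response in receptor-free cells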;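 further: untransfected parental HEK293 lacking MrgX1 used as counterscreen for MrgX1 allosteric activators; fluorescence change taken during the second addition on a kinetic imager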
HEK293 Ca cntr2 = calcium response in parental HEK293 cells, primary screen, counter-screen for MrgX1 agonist project, cell-based, Fluo-4 calcium flux, duplicate, agonist mode; Fluo-4 calcium fluorescence (FDSS); hits give high values; fluorescence ratio F(max-min)/F0 at 10 µM; 8.7% of 4,000 active; shares compounds with MrgX1 antagonist;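 active means calcium fluorescence ratio at least three times the spread of buffer wells, meaning a non-specific response in parental cells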
Active calls of the source: *; i = inactive; / = no result given. In the library only some 3.5% were active in any assay of this set; here they are far more common.

SMILES	MrgX1 antagonist	MrgX1 allo act	RGS4 act	MrgX1 ag	RGS4 block	MrgX1 ant reconf	HEK293 Ca flux	HEK293 Ca counter	HEK293 Ca cntr2
CC(=O)Nc1cccc(C(=O)Nc2cccnc2)c1	i	i	i	i	i	/	/	/	/
CC(C)C(C(=O)O)N1C(=O)/C(=C/c2cccn2C)SC1=S (configuration not stated)	i	i	/	i	/	/	/	/	/
O=C(CCSc1ccccc1)NC(=O)COC(=O)C1CCCCC1	-4.6*	i	i	i	i	i	i	i	i
O=C(O)[C@H](Cc1ccccc1)N1C(=O)c2c(Cl)c(Cl)c(Cl)c(Cl)c2C1=O	-8.6*	i	i	i	i	i	i	i	i
O=C(NCc1cccc(Cl)c1)C1CCCN(c2ncnc3c2nc2n3CCCCC2)C1 (configuration not stated)	i	i	i	i	i	/	/	/	/
Cc1ccc(S(=O)(=O)Nc2cccc(-c3ccc4nncn4n3)c2)cc1	i	i	i	i	i	/	/	/	/
CC1=C(C(=O)Nc2ccccn2)C(c2cn(C)nc2C)C2=C(CCCC2=O)N1 (configuration not stated)	-4.9*	i	i	i	i	i	i	i	i
CC(Sc1nnc(-c2ccncc2)n1C)C(=O)Nc1nccs1 (configuration not stated)	i	i	i	i	i	/	/	/	/
COc1cccc(NC(=O)C2CCCN2C(=O)Nc2cccc(F)c2)c1 (configuration not stated)	-4.9*	i	i	i	i	i	i	i	i
Cc1ccc(S(=O)(=O)N2CCOCC2)cc1C(=O)Nc1nc(-c2cccnc2)cs1	-13*	i	i	i	i	i	i	i	i
COc1cc(O)c2c(c1)OC(C)(C)CC2=O	-10*	i	i	i	i	i	i	i	i
COc1ccc(-n2c(O)c(/C=N/Nc3nc(C)cc(C)n3)c3ccccc3c2=O)cc1OC	i	i	i	i	i	/	/	/	/
CC1(C)CC(=O)C(C=Nc2cccnc2)=C(O)C1	-4.6*	i	i	i	i	i	i	i	i
O=C1CCCN1CCC12CC3CC(CC(C3)C1)C2	-4.7*	i	i	i	i	i	i	i	i
Cc1ccc(NC(=O)c2sccc2C)cc1S(=O)(=O)N(C)C	-5.2*	i	i	i	i	i	i	i	i
COc1ccccc1NC(=O)CSc1ccc(-c2ccc(-n3ccnc3)cc2)nn1	-5.1*	i	i	i	i	i	i	i	i
Cc1ccc(NC(=S)NCC(C)CSc2ccc(Cl)cc2)cc1 (configuration not stated)	i	i	i	i	i	/	/	/	/
